The target in test [1] is T1, Serine protease 1 (Bos taurus, UniProt P00760).
T1 sequence (P00760 whole entry): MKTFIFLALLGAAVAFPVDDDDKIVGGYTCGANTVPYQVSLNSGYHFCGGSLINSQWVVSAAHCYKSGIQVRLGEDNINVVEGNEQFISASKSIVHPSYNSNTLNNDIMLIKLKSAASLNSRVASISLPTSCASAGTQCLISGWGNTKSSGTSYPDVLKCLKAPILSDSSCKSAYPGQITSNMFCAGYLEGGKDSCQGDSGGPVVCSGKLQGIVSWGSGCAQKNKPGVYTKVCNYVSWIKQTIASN
Put plainly: Apparent binding constant against bovine trypsin. In short, it runs like this: (§1)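 Pseudo-first-order inactivation at pH 7.5, 25 °C, inhibitor in excess. Two methods. Preincubation: aliquots taken over time and assayed for residual activity, kobs from semilog plots. Progress curve: continuous A405 with chromogenic substrate present, vs blank with inhibitor and substrate (trypsin 0.5 μM, BAPNA 0.3 mM, 1.5% DMSO; urokinase 31 nM, S-2444). KI and kinact from double-reciprocal (Wilkinson) fits.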

The target in test [2] is Prothrombin (Homo sapiens) (UniProt P00734). Put plainly: Ratio of inactivation to apparent binding constant against thrombin;NI=no inhibition. Put shortly: (§2)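 Thrombin (0.1 μM) preincubated with 300 μM inhibitor at pH 7.5, 25 °C. Timed aliquots assayed for residual activity with S-2238. Pseudo-first-order kobs from semilog plot of remaining activity vs time.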
The target in test [3] is T2, Serine protease 1 (Bos taurus) (UniProt P00760).
T2 sequence (whole entry): T1 sequence (P00760 whole entry)

For test [4], the target named is Plasminogen (Homo sapiens) (UniProt P00747). As to the kind of experiment: Ratio of inactivation to apparent binding constant against plasmin. Put shortly: (§3)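 Plasmin (1 μM; 0.7 μM in one series) preincubated with inhibitor 34-560 μM at pH 7.5, 25 °C. Aliquots assayed for residual activity on S-2251. kobs from semilog plots; kinact/KI from Kitz-Wilson analysis or as kobs/[I].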

Test [5] concerns the target T3, Urokinase-type plasminogen activator (Homo sapiens, UniProt P00749). Put plainly: Ratio of inactivation to apparent binding constant against human urokinase. In short, it runs like this:
as §1

Test [6] deals with T3, Urokinase-type plasminogen activator. Put plainly: Apparent binding constant against Human urokinase. In short, it runs like this: as §1
For test [7], the target named is T2, Serine protease 1 (Bos taurus). As to the kind of experiment: Ratio of inactivation to apparent binding constant against bovine trypsin. Put shortly: as §1
The target in test [8] is T3, Urokinase-type plasminogen activator.
The target of test [9] is Tissue-type plasminogen activator (Homo sapiens) (UniProt P00750). As to the kind of experiment: Ratio of inactivation to apparent binding constant against tissue plasminogen activator (t-PA);NI=no inhibition. Put shortly: (§4)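 t-PA (0.75 μM) preincubated with inhibitor 0.37-1 mM at pH 7.5, 25 °C. Aliquots assayed periodically for remaining amidolytic activity with p-nitroanilide substrate. kobs from semilogarithmic plots.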

Test [10] has as its target Plasminogen (Homo sapiens) (UniProt P00747). Put plainly: Ratio of inactivation to apparent binding constant against plasmin;NI=no inhibition. Put shortly: as §3
The target of test [11] is T2, Serine protease 1 (Bos taurus). Put plainly: Ratio of inactivation to apparent binding constant against bovine trypsin;NI=no inhibition.
Test [12] has as its target T3, Urokinase-type plasminogen activator. As to the kind of experiment: Inactivation constant determined against urokinase. In short, it runs like this: as §1
In test [13] the target is T2, Serine protease 1 (Bos taurus). Put plainly: Inactivation constant determined against bovine trypsin. Put shortly:
as §1

Test [14] addresses Trypsin (Sus scrofa) (UniProt P00761). As to the kind of experiment: Inactivation constant determined against porcine trypsin.
The target is the same in test [15]. Put plainly: Ratio of inactivation to apparent binding constant against porcine trypsin.
The target in test [16] is T2, Serine protease 1 (Bos taurus). Put plainly: Ratio of inactivation to apparent binding constant against bovine trypsin (obtained as k obs/[I] at low inhibitor concentration). Put shortly: (§5)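 For weak inactivation, kinact/KI taken as kobs/[I] at low inhibitor concentration. Preincubation at pH 7.5, 25 °C: trypsin 4.5 μM or urokinase 55 μM with excess inhibitor. Aliquots diluted (or filtered at 4 °C) and assayed for residual activity on BAPNA or S-2444. kobs by least squares of semilog remaining activity vs time.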

Test [17] deals with T3, Urokinase-type plasminogen activator. Put plainly: Ratio of inactivation to apparent binding constant against human urokinase (obtained as k obs/[I] at low inhibitor concentration). In short, it runs like this: as §5
For test [18] the target is unchanged. As to the kind of experiment: Ratio of inactivation to apparent binding constant against human urokinase; NI=no inhibition.
Test [19] concerns the target Tissue-type plasminogen activator (Homo sapiens) (UniProt P00750). Put plainly: Ratio of inactivation to apparent binding constant against tissue plasminogen activator (t-PA). In short, it runs like this:
as §4

For test [20], the target named is Prothrombin (Homo sapiens) (UniProt P00734). As to the kind of experiment: Ratio of inactivation to apparent binding constant against thrombin. In short, it runs like this:
as §2

Activity calls are given as the source filed them. The calls are words filed in the database; no cut-off is given here.

Chain of Plasminogen (Homo sapiens) (P00747 97-580 limits assumed): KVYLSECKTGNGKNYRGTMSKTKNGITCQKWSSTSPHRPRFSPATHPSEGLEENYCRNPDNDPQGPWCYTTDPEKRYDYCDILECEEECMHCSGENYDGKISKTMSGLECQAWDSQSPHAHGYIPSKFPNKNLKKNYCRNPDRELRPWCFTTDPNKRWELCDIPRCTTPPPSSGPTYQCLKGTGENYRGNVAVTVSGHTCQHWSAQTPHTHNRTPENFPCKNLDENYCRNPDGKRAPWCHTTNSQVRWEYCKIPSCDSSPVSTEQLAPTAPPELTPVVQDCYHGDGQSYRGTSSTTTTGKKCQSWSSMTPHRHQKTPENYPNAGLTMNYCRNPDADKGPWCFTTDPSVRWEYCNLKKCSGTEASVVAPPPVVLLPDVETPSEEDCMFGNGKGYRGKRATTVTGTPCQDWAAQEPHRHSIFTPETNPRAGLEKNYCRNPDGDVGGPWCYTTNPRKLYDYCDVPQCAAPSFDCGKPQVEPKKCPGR
Chain of Plasminogen (Homo sapiens) (P00747 581-810 limits assumed): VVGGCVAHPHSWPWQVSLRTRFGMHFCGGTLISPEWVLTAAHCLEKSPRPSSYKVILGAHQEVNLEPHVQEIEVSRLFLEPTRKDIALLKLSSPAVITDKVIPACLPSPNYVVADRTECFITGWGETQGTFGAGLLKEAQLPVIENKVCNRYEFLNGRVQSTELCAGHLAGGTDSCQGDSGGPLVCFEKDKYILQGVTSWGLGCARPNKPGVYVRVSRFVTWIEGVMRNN
Chain of Tissue-type plasminogen activator (Homo sapiens) (P00750 36-562 limits assumed): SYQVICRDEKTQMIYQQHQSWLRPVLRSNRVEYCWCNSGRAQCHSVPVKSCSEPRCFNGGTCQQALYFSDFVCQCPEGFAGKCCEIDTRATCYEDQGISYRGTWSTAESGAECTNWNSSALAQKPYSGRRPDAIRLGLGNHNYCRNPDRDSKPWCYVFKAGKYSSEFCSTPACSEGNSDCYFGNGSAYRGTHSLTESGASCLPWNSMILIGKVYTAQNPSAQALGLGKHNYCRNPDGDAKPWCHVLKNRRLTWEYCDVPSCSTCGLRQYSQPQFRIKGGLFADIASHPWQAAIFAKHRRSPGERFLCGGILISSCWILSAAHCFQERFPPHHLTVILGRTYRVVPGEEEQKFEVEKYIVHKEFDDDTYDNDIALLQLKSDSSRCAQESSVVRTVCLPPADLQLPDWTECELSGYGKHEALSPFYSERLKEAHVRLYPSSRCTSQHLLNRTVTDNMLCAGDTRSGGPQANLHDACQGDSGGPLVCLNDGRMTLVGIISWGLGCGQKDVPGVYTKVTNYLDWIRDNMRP
Chain of Trypsin (Sus scrofa) (P00761 whole entry, looked up): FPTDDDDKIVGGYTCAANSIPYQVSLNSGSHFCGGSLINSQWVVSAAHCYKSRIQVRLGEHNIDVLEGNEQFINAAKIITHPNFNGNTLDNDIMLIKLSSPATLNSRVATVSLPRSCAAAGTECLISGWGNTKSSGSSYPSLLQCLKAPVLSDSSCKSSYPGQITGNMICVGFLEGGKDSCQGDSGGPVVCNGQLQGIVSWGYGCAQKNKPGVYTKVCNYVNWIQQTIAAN

Consider `C[S+](Cc1ccc2cc1C(=O)NCC(=O)NC(CCCN=C(N)N)C(=O)N2)c1ccccc1` (stereo unspecified), for which the Ki in test [1] came out at 12 µM; in test [6], 9 µM. The Ratio in test [2] turned out to be 12 M⁻¹ s⁻¹; in [4] it was 40 M⁻¹ s⁻¹; in [5] it was 2330 M⁻¹ s⁻¹; in test [7], 916 M⁻¹ s⁻¹; in test [9] it was 1 M⁻¹ s⁻¹. For the same compound, the kinact was 0.011 s⁻¹ in [3] and 0.021 s⁻¹ in [8].
For `C[S+](C)Cc1ccc2cc1C(=O)NCC(=O)NC(CCCCN)C(=O)N2` (stereo unspecified), the Ratio result in test [2], in [10], in [9] and in test [11] was “inactive” throughout.
`C[S+](C)Cc1ccc2cc1C(=O)NCC(=O)NC(CCCN=C(N)N)C(=O)N2` (stereo unspecified): the Ratio result in test [2], in test [10] and in test [9] was “inactive” in each case. Moreover, in [12], the K inact stood at 0.014 s⁻¹. In addition, the Ratio in test [5] is 341 M⁻¹ s⁻¹; in test [7] it was 1 M⁻¹ s⁻¹. Also, the Ki in [6] worked out at 41 µM.
Turning to `C[S+](Cc1ccc2cc1C(=O)NCC(=O)NC(CCCCN)C(=O)N2)c1ccccc1` (stereo unspecified), the K inact in test [13] was 0.0075 s⁻¹; in test [12], 0.077 s⁻¹. Further, the Ki amounted to 8.7 µM in [1] and 500 µM in test [6]. Besides, the Ratio entry in test [2] and in [9] was “inactive” in each case. The figures for the Ratio in test [4], in test [5] and in test [7] were 75 M⁻¹ s⁻¹, 154 M⁻¹ s⁻¹ and 860 M⁻¹ s⁻¹, respectively.
As for `C[S+](Cc1ccc2c(c1)C(=O)NCC(=O)NC(CCCCN)C(=O)N2)c1ccccc1` (stereo unspecified), the Ratio result in [2], in test [10], in test [9] and in test [11] was “inactive” throughout. The Ratio in test [5] turned out to be 25 M⁻¹ s⁻¹.
With `N=C(N)NCCCC1NC(=O)CNC(=O)c2cc(ccc2CBr)NC1=O` (stereo unspecified), the K inact in [13] amounted to 0.031 s⁻¹; in [14], 0.041 s⁻¹; in [12], 0.017 s⁻¹. Besides, the Ki in [1] was 55 µM; in [6] it was 92 µM. In addition, the Ratio result in [2] and in [9] was “inactive” in each case. For the same compound, the Ratio in test [15] was 2050 M⁻¹ s⁻¹; in test [4] it was 2 M⁻¹ s⁻¹; in test [5], 185 M⁻¹ s⁻¹; in test [7], 560 M⁻¹ s⁻¹.
As for `C[S+](Cc1ccc2c(c1)C(=O)NCC(=O)NC(CCCN=C(N)N)C(=O)N2)c1ccccc1` (stereo unspecified), the Ratio result in test [2], in test [10] and in test [9] was “inactive” each time. For the same compound, the Ratio in test [16] was 50 M⁻¹ s⁻¹; in test [17] it was 14 M⁻¹ s⁻¹.
With `NCCCCC1NC(=O)CNC(=O)c2cc(ccc2CBr)NC1=O` (stereo unspecified), the K inact in test [13] stood at 0.02 s⁻¹. In [1], the Ki was 80 µM. Moreover, the Ratio entry in test [2], in test [10] and in [9] was “inactive” each time. Moreover, in [7], the Ratio is 250 M⁻¹ s⁻¹.
In the case of `N=C(N)NCCCC1NC(=O)CNC(=O)c2cc(CBr)ccc2NC1=O` (stereo unspecified), the Ratio was 14 M⁻¹ s⁻¹ in [18]; “No inactivation” in test [19]; “No inactivation” in test [4]; “No inactivation” in [20]; 5 M⁻¹ s⁻¹ in test [11].
`NCCCCC1NC(=O)CNC(=O)c2cc(CBr)ccc2NC1=O` (stereo unspecified): the Ratio result in [2], in test [18], in test [10], in test [9] and in test [11] was “inactive” each time.

In general, kinact refers to the maximal first-order rate at which the target is inactivated.

(Values after ChEMBL document CHEMBL1126701, “New mechanism-based inactivators of trypsin-like proteinases. Selective inactivation of urokinase by functionalized cyclopeptides incorporating a sulfoniomethyl-substituted m-aminobenzoic acid residue” (J Med Chem, 1993).)
